Mdm2 MdmX PPI: inhibitors of human Mdm2/MdmX interaction; O15151+Q00987; SaOS-2 split-luciferase Mdm2/MdmX complementation, luminescence; inhibition, % at 8 µM; hit rate 3% among 330,000; AID 485346;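 active = inhibition of at least 50% at 8 µM in the primary screen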
SKKanGAS inh: blocks kanamycin growth of S. pyogenes SKKanGAS strain; BacTiter-Glo, 6 h; inhibition, % at 7.5 µM; hit rate 1.3% among 300,000; AID 1662;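 active = mean replicate score, as percent of positive control median, at least 50; inconclusive = mean below 50 but one replicate at or above 50; inactive = mean and every replicate below 50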;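 also: strain carries kanamycin resistance gene driven by streptokinase promoter and grows in 40 µg/ml kanamycin; loss of luminescence reflects streptokinase promoter inhibition or plain growth inhibition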
CSC inhib: cancer stem cell inhibition. inhibition, % at 7.5 µM. hit rate 1.1% among 300,000. cancer stem cell-like cells viability, luminescence; in the data active = inhibition above about 75%; inconclusive = no clear call, values can overlap the other calls; tested in HMLE shEcad cells
T cruzi repl: blocks replication of Trypanosoma cruzi | T. cruzi beta-gal in NIH3T3, luminescence, 90 h | inhibition, % (concentration not given with the values) | AID 1885 | hit rate 1.4% among 300,000;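 active = mean inhibition across valid replicates above about 55%, limit read from the data; inconclusive = mean below that limit but half or more replicates reach it; inactive = mean below it, under half of replicates reach it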;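 also: signal also drops with host cell toxicity which is not excluded here; higher percent means less beta-gal luminescence so fewer parasites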
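compound dosing = single 50 nL compound addition per well in DMSO | material = NIH/3T3 host cells with β-galactosidase reporter T. cruzi | input = 5,000 host fibroblasts per well | timing = ≥90 h infection period, 3 h prior cell attachment | read-out basis = percent inhibition of parasite-derived β-gal signal | detection = GalScreen β-gal luminescence, detergent lysis, 60 min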
aSyn 5UTR inh: 5' untranslated region of α-synuclein, MLPCN primary screen. alpha-synuclein 5'UTR reporter, inhibitor activity. hit rate 0.82% among 300,000. AID 1813. inhibition, % (tested at 7.5 µM); in the data active = inhibition above about 60%; inconclusive = no clear call, values can overlap the other calls;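 also: H4 neuroglioblastoma cells stably carrying SNCA 5'UTR luciferase fusion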
Numbers stand for hits; i = inactive; ? = inconclusive; nt = no result given. The list is not random: actives were taken first. Their share in the collection is about 5.4%.

SMILES	Mdm2 MdmX PPI	SKKanGAS inh	CSC inhib	T cruzi repl	aSyn 5UTR inh
O=C(O)c1ccc(N2C(=O)/C(=C/c3ccc(-c4ccc([N+](=O)[O-])cc4)o3)C=C2c2ccccc2)cc1	i	103.6	i	i	i
Cc1ccc(C(=O)N[C@@H](C)CN2C3=NC[C@H](C(C)C)N3C[C@H]2Cc2ccc(O)cc2)cc1Br	i	i	i	i	i
CCc1ccc(NC(=O)C(C)Sc2nnc(CN3CCCC3)o2)cc1 (configuration not stated)	i	nt	i	nt	nt
Cc1ccc(NC(=O)c2nc[nH]c2C(=O)N[C@@H](C)c2ccccc2)cc1	i	66	i	i	i
Cc1ccc(C)c(OCCCCn2ccnc2)c1	i	i	i	71	i
CC(=O)COc1ccc2c(-c3cccc([N+](=O)[O-])c3)cc(=O)oc2c1	i	i	i	i	i
Cc1ccc(-n2c(Cn3nc(C(F)(F)F)cc3C)n[nH]c2=S)cc1	i	i	i	i	i
C[C@H]1c2cccc(O)c2C(O)=C2C(=O)[C@]3(O)C(O)=C(C(N)=O)C(=O)[C@@H](N(C)C)C3[C@@H](O)C21 (some centres not stated)	i	105	i	i	i
CCCCc1ccc(NC(=S)NCc2ccccc2OC)cc1	i	59	i	i	i
COc1cc(CCC(=O)N2CCN(S(=O)(=O)c3ccc(C)cc3)CC2)cc(OC)c1OC	i	nt	nt	nt	nt
CC(=O)Nc1ccc(Nc2ncnc3c2cnn3-c2ccccc2)cc1	i	i	i	i	i
CCOC(=O)C1=NN(C(=O)c2cccc(Br)c2)C(O)(C(C)(C)C)C1 (configuration not stated)	i	90	i	i	105
O=C(Nc1nnc(-c2ccc(Br)cc2)o1)c1ccco1	i	93.8	i	i	i
Cc1ccc(-c2[nH]c3cc(C(=O)NCCCn4ccnc4)ccc3c(=O)c2O)cc1	i	i	i	i	i
CCC1=Nc2cc(C(=O)NCCCOC)ccc2Sc2ccccc21	i	i	i	56	74
CC1(C)Cc2c(cnn2-c2ccccc2)C(NC(=O)CCCN2CCCC2=O)C1 (configuration not stated)	i	61	i	i	i
Cc1ccc(C(=O)N(CCCN(C)C)c2nc3ccc(Cl)cc3s2)cc1C	i	i	i	69.5	i
O=C1c2ccccc2C(=O)N1CCc1ccccn1	i	i	i	i	i
COc1ccc(N2CCN(C(CNC(=O)c3ccco3)c3cccnc3)CC2)cc1 (configuration not stated)	i	i	i	i	i
CCOC(=O)Nc1nc(-c2ccc(F)cc2F)cs1	i	i	i	i	i
CCOc1ccc(/C=N/NC(=S)NC2CC3CC2C2C=CCC32)cc1 (configuration not stated)	i	64	i	i	i
CC1=N/C(=C\c2ccc([N+](=O)[O-])cc2)C(=O)N1c1ccc(F)cc1F	i	i	i	i	i
CCOc1cc(N2CCOCC2)c(OCC)cc1NC(=O)COC(=O)CCn1c(C)csc1=O	i	i	i	i	i
COCCOC(=O)c1c(C)nc(SCC(=O)Nc2cccc3ccccc23)c(C#N)c1-c1ccco1	i	50	i	i	i
Cc1ccc(N=Nc2ccc(O)c3ncccc23)cc1	nt	109	99	57	86
SMILES	Mdm2 MdmX PPI	SKKanGAS inh	CSC inhib	T cruzi repl	aSyn 5UTR inh
O=C(O)COc1ccc(/C=N/NC(=O)c2cn(-c3ccccc3)nc2-c2ccccc2)cc1	i	i	i	i	i
COc1ccc(C(=O)N2CCCC(Nc3ccc(C)c(C)c3)C2)cc1F (configuration not stated)	i	51.5	i	i	i
CCCn1c(=O)c(C(=O)NNC(=O)c2ccccc2[N+](=O)[O-])c(O)c2ccccc21	i	i	i	i	i
COc1ccc(-c2sc3ccccc3c2-c2ccc(O)cc2)cc1	i	nt	107	nt	nt
CCCc1cc(=O)[nH]c(Nc2ccc(N3CCCCC3)cc2)n1	i	i	i	i	i
COc1ccc(OC)c(NC(=O)CSc2nnc(CNc3ccc(C)cc3C)o2)c1	i	i	i	i	i
Cc1ccc(S(=O)(=O)N(CCCO)CC(O)CON=C2c3ccccc3-c3ccccc32)cc1 (configuration not stated)	i	i	i	65	i
Fc1ccc2nc(Nc3nc4cc5c(cc4s3)OCCO5)sc2c1	i	50	i	i	i
CC(C)OC(=O)/C(C#N)=C/c1cn(Cc2ccccc2)c2ccccc12	i	i	i	i	74.8
N#CC(C#N)=C1C=CC=CN1/C(=C\c1ccco1)C(=O)c1ccccc1	nt	nt	i	nt	nt
CC(C)(C)c1ccc(NC(=O)COC(=O)c2ccc(NS(=O)(=O)c3ccc(F)c(F)c3)cc2)cc1	i	54	i	i	i
CC(=O)Oc1ccc(C#C/C=C2\c3ccccc3C(=O)N2c2ccccc2)cc1	i	nt	134	nt	nt
CC1CCC(NC(=O)CCCn2sc3ccccc3c2=O)CC1 (configuration not stated)	i	i	i	i	i
O=C(N/N=C/c1ccc(-c2ccccc2Cl)o1)c1ccccc1	i	i	i	75	i
C/C(=N\NC(=O)c1ccc(C)cc1C)c1ccc2c(c1)OCO2	i	i	i	i	i
CCC1=Nc2cc(C(=O)NCc3ccco3)ccc2Sc2ccc(C)cc21	nt	i	i	i	104
CSc1ccc(NC(=O)Nc2cccn(Cc3ccccc3F)c2=O)cc1	i	i	i	58.6	i
CC(Sc1nnc2n1CCCCC2)C(=O)Nc1ccc(S(N)(=O)=O)cc1 (configuration not stated)	i	nt	nt	nt	nt
COc1ccc(CNC(=O)c2ccccc2SCC(=O)N2CCCC2)cc1OC	i	i	i	i	i
COc1ccccc1-c1cc2nc(C)c(CCC(=O)NCc3ccc(F)cc3)c(C)n2n1	i	i	i	61.3	i
CCOC(=O)c1ccc(-n2ccnc2)c(NC(=O)c2cccc(Br)c2)c1	i	i	i	63	i
O=C(/C=C/Nc1ccc(F)cc1Br)c1ccccc1	i	i	i	i	70
CCOC(=O)c1nnc(-c2ccc(C)cc2)nc1Oc1ccc(Cl)cc1Cl	i	i	i	i	i
O=c1c2cccnc2[nH]c(=S)n1CCCN1CCN(c2ccccc2F)CC1	i	i	i	i	i
CCOc1ccc(N2CC(C(=O)Nc3cc(OCC)c(N4CCOCC4)cc3OCC)CC2=O)cc1 (configuration not stated)	i	nt	nt	nt	nt
Cc1ccc(NC(=O)CN(C)Cc2ccc(Cl)cc2)cc1	i	i	i	i	i
C/C(=N/O)c1ccccn1	i	i	i	i	i
O=C(c1cc([N+](=O)[O-])cc([N+](=O)[O-])c1)N(Cc1nnc(-c2ccccc2Cl)o1)C1CC1	i	i	i	75.3	i
